Assay outcomes deposited in PubChem BioAssay by several laboratories.
aSyn UTR inh – MLPCN primary screen, SNCA 5' untranslated region; alpha-synuclein 5'UTR reporter, inhibitor activity; inhibition, % (tested at 7.5 µM); actives 0.82% (n = 300,000); in the data active = inhibition above about 60%;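 note: H4 neuroglioblastoma cells stably carrying SNCA 5'UTR luciferase fusion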
Jurkat NFkB inh – inhibitors of the PMA/ionomycin-induced NF-kB reporter in Jurkat cells. PMA/ionomycin-induced NF-kB luciferase reporter, luminescence. inhibition, % at 4 µM. actives 0.53% (n = 330,000); in the data active = inhibition above about 50%
697 NFkB inh – inhibitors of the PMA/ionomycin-induced NF-kB reporter in 697 B cells; 697 B-cell NF-kB luciferase reporter, 16 h; inhibition, % at 4 µM; actives 0.33% (n = 330,000); AID 435022; in the data active = inhibition above about 35%
IMP-1 inhibitor – inhibitors of Pseudomonas aeruginosa IMP-1 metallo-beta-lactamase. AID 1556. inhibition, % at 5.6 µM. actives 0.45% (n = 290,000). purified IMP-1, nitrocefin hydrolysis, epi-absorbance fluorescence;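 active = inhibition above the mean plus 3 SD of all compounds in the same screening run, cut at about 4.5% in these data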
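System: Purified recombinant IMP-1 metallo-beta-lactamase enzyme | Measured by: Fluorescence quenching readout, ex 480/em 530 nm | Replication: Singlicate | Incubation: 15 min preincubation plus 25 min reaction at 25 °C | Evaluation: Percent inhibition from optical density relative to buffer-blank wells | Benchmarks: DMSO with and without IMP-1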
VIM-2 inh – blocks Pseudomonas aeruginosa VIM-2 metallo-beta-lactamase; purified VIM-2, nitrocefin hydrolysis, epi-absorbance fluorescence; inhibition, % at 5.6 µM; actives 0.89% (n = 290,000);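 active = inhibition above the mean of all tested compounds plus 3 SD, cutoff set per screening run, cut at about 7.5% in these data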;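 note: red hydrolysis product quenches plate fluorescence so inhibitors raise well fluorescence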
Mdm2-MdmX inh – disrupts the human Mdm2-MdmX interaction. O15151+Q00987. SaOS-2 split-luciferase Mdm2/MdmX complementation, luminescence. inhibition, % at 8 µM. actives 3% (n = 330,000);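 active = inhibition of at least 50% at 8 µM in the primary screen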
Target sequence (O15151 whole entry, looked up): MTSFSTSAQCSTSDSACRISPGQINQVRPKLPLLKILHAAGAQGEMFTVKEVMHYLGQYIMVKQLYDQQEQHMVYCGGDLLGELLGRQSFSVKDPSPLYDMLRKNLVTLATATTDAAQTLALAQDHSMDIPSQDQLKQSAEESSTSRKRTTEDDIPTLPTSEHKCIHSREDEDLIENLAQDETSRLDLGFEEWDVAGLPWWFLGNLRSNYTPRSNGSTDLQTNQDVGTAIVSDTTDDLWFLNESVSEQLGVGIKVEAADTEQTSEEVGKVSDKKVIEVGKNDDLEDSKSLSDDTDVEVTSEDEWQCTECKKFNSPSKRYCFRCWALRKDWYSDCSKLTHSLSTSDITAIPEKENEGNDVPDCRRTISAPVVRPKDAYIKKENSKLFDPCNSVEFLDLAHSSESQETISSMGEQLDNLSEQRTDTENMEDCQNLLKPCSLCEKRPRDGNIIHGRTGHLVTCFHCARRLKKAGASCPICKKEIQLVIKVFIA
Target sequence (Q00987 whole entry, looked up): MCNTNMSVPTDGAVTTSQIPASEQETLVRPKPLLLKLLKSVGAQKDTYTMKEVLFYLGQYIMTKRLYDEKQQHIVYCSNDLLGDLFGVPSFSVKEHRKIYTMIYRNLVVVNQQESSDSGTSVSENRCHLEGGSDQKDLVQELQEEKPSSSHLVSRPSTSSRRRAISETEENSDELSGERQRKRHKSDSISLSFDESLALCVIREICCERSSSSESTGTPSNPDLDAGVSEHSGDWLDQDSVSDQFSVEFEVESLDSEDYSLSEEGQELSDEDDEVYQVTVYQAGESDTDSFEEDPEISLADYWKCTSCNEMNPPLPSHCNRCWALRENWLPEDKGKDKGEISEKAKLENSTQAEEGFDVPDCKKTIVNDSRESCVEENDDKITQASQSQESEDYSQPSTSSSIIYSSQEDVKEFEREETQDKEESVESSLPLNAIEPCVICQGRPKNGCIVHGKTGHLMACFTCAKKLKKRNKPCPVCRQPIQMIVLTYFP
697 NFkB conf – lowers PMA/ionomycin-induced NF-kB signal in 697 B cells. shares compounds with 697 NFkB inh. 697 B-cell NF-kB luciferase, 16 h. inhibition, % at 4 µM. actives 35% (n = 2,000). AID 449746; in the data active = inhibition mostly above about 28%, no sharp cut-off; inactive = mostly below about 22%
Numbers stand for hits; i = inactive; nt = no result shown. Shown are actives, neighbours in structure and some others; about 4.7% of the full set was active somewhere.

SMILES	aSyn UTR inh	Jurkat NFkB inh	697 NFkB inh	IMP-1 inhibitor	VIM-2 inh	Mdm2-MdmX inh	697 NFkB conf
CC(=O)Nc1ccc(NC(=O)CSc2nnc(-c3cccs3)n2N)cc1	i	i	40	nt	nt	i	i
Cc1ccc2nc(NC(=O)c3ccco3)sc2c1	85	i	i	i	i	i	i
Cc1ccc(/C(N)=N/OC(=O)c2ccc(Cl)cc2Cl)cc1	i	i	i	i	i	i	nt
COc1cccc(NC(=O)c2c(F)cccc2F)c1	nt	i	39	nt	nt	i	i
CCOc1ccc(-c2nc(CSCC(=O)NC3CC3)c(C)o2)cc1	i	i	99	i	i	i	79
CC(=O)C1=NN(c2ccccc2)C(c2cccs2)N1c1ccc(N(C)C)cc1 (configuration not stated)	i	i	69	i	i	i	38
COC(=O)c1c(-c2ccc(N(C)C)cc2)sc2ccc(OC)cc12	nt	i	53	nt	nt	i	62
CCOC(OCC)c1cn(Cc2ccc(C(=O)c3ccccc3)cc2)nn1	i	i	i	i	i	i	nt
COc1ccc(N2Cc3ccc(C(=O)N/N=C\c4ccc(O)cc4O)cc3C2)cc1	i	i	i	i	i	i	nt
CCCCNC(=S)N=Nc1c(O)n(Cc2ccccc2)c2ccccc12	i	i	i	i	i	i	nt
COc1ccc(-c2ccc(OC)c([C@H]3[C@H]4C=CC[C@@H](C)[C@@H]4C(=O)N3Cc3ccccc3)c2)cc1	i	i	54.4	nt	nt	i	39.3
CCOc1ccc(-c2cc(CCCC(=O)NCc3ccc(C)cc3)no2)cc1	80.7	i	48.3	i	i	i	36.8
O=C(COC(=O)c1cccnc1Cl)Nc1ccc2c(c1)OCCO2	i	i	i	i	i	i	nt
COc1ccc(-c2noc(CCCC(=O)Nc3ccc(C(N)=O)cc3)n2)cc1	i	i	78.0	i	i	i	44.7
CC(=O)Nc1ccc(S(=O)(=O)N[C@@H](C)C(=O)N2CCN(C/C=C/c3ccccc3)CC2)cc1	nt	i	i	nt	nt	i	nt
N=c1c2c(n(Cc3ccc(Cl)cc3)c3c1CCC3)CCC2	i	i	105	i	i	i	i
CCC(C)c1c(O)nc(SCC(=O)N2CCCCCC2)[nH]c1=O (configuration not stated)	i	i	i	i	i	i	nt
CCCCCCCC(=O)N1CCN(c2cc3c(cc2F)c(=O)c(C(=O)O)cn3CC)CC1	i	i	i	i	i	i	nt
Cc1ccc(S(=O)(=O)CC2CSc3nc(N)cc(=O)n32)cc1 (configuration not stated)	i	i	i	i	i	i	nt
Cc1ccc(C(=O)CSc2nnc(COc3ccccc3)o2)cc1	i	i	54	i	i	i	40
CC(C)[C@H](N)c1nnc(SCC(=O)c2ccc(Cl)cc2)o1	i	i	58.0	i	i	i	35.3
CC(C)Oc1ccc(S(=O)(=O)N2CCOCC2)cc1NC(=O)CCCSc1ccccc1	nt	i	i	nt	nt	i	nt
COc1ccc(C2CC(c3cccs3)=NN2C(=O)c2ccccc2)cc1OC (configuration not stated)	i	i	i	i	i	i	nt
COc1ccc(NC(=O)CNc2cccc(S(=O)(=O)N3CCCCCC3)c2)c([N+](=O)[O-])c1	nt	i	i	nt	nt	i	nt
CC1CC(C)CN(CCCNC(=O)c2cc3c(s2)-c2ccccc2OC3)C1 (configuration not stated)	i	i	i	i	i	i	nt
SMILES	aSyn UTR inh	Jurkat NFkB inh	697 NFkB inh	IMP-1 inhibitor	VIM-2 inh	Mdm2-MdmX inh	697 NFkB conf
c1cncc(-c2ccc3ncnc(NCc4ccc5c(c4)OCO5)c3c2)c1	nt	i	i	nt	nt	i	nt
COc1ccc(-c2nn(-c3ccccc3)cc2/C=C(\C#N)C(N)=O)cc1[N+](=O)[O-]	i	i	37.8	i	i	i	i
CCN1CCCc2cc(CN(CCN3CCOCC3)C(=S)Nc3cccc(Cl)c3)ccc21	i	i	i	i	i	i	nt
O=C(c1ccc2c(=O)n(-c3ccccc3)c(=S)[nH]c2c1)N1CCCCC1	i	i	38.2	i	i	i	i
CC(C)(C)c1ccc(-c2noc(CCC(=O)N3CCOCC3)n2)cc1	i	i	51.7	i	i	i	36.7
Cc1cccc(C(=O)NNC(=O)C23CC4CC(CC(C4)C2)C3)c1O	i	i	i	i	i	i	nt
CCOC(=O)c1c(CCl)nc2ccccc2c1-c1ccccc1	i	i	i	i	i	i	nt
COC(=O)/C=C1\NCCNC1=O	i	i	i	i	i	i	nt
CC(=O)Nc1cc(C(=O)N2CCCC2)ccc1Sc1ccc(C)cc1	i	i	38	i	i	i	i
Nc1ccc(Sc2cc(Cl)nc(N)n2)cc1	i	i	i	i	i	i	nt
CCC(C)Nc1nc2ccccc2n2c(C)nnc12 (configuration not stated)	i	i	i	i	i	i	nt
O=C(NNC(=O)C12CC3CC(CC(C3)C1)C2)c1cccc(O)c1	i	i	44	i	i	i	45
C[C@H](NC(=O)c1nc[nH]c1C(=O)N[C@@H](CCCCN)C(=O)OC(C)(C)C)C(=O)OCc1ccccc1	nt	i	i	nt	nt	i	nt
CCOc1ccc(-c2nnc(SCC(=O)Nc3cc(C)on3)o2)cc1	i	i	i	i	i	i	41
O=C(c1ccc(OC2CCN(CCCc3ccccc3)CC2)cc1)N1CCCC1	i	i	i	i	i	i	nt
CCOC(=O)C1=C(N)n2c(s/c(=C\c3ccncc3)c2=O)=C(C(=O)OCC)C1c1ccncc1 (configuration not stated)	i	i	i	i	i	i	nt
COc1ccc(-c2c(C)c3ccc(O)cc3oc2=O)cc1OC	i	i	i	i	i	i	nt
COc1cc(C[C@@H]2C(=O)OC[C@H]2Cc2ccc(OC)c(OC)c2)ccc1O	nt	i	84.9	nt	nt	i	70.2
CC1CCc2onc(C(=O)O)c2C1 (configuration not stated)	i	i	i	i	i	i	nt
Cc1ccc2nc(NC(=O)CSCC(=O)OCC(=O)c3ccc(Br)cc3)sc2c1	83	i	64	i	i	i	54
Cc1c(NC(=O)c2cccc(NC(=O)COc3cccc(Br)c3)c2)c(=O)n(-c2ccccc2)n1C	nt	i	i	nt	nt	i	nt
NC(=S)N=Nc1c(O)n(Cc2ccccc2)c2ccccc12	i	i	44.7	i	i	i	38.7
O=C(Nc1ccc(N2CCCC2)cc1)c1cccc(F)c1	i	i	i	i	i	i	i
CCOc1ccc(-c2cc(CCCC(=O)NCc3ccco3)no2)cc1	72.8	i	57.3	i	i	i	46.0
CC(=O)c1c(-c2ccccc2)c2cc(Cl)ccc2[nH]c1=O	i	i	36	i	i	i	i
